Laboratory results as given in PubChem BioAssay.
Activity calls are given as the source filed them.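 Rule for the calls, unless noted: active = viability loss from added drug above about 55%, and viability with drug at most 40%, in both replicates (limit read from the data, passing the limit was not always enough); inconclusive = both conditions met in only one replicate; inactive = neither replicate meets both conditions.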

Experiments:
[1] = Her2 expression decrease, cell viability multiplex – SKBR3 breast tumor cells, AlphaScreen, ATP viability, primary screen (AID 461;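 active = Her2 level under about 52% in both replicate screens, with viability over 70% of control, limit read from the data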;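 for Her2 level: lower value means less Her2 protein in the cells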;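 for viability: percent of carrier control wells set as 100% viability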); settings: SKBR3 Her2 protein level, 18-24 h, measured here: SKBR3 viability, ATP luminescence, at 10 µM
[2] = biological target: Receptor tyrosine-protein kinase erbB-2 (Homo sapiens) (UniProt P04626); assay: as above; settings: 18-24 h, at 10 µM, stronger effect = lower value
Sequence of Receptor tyrosine-protein kinase erbB-2 (Homo sapiens) (P04626 whole entry, looked up): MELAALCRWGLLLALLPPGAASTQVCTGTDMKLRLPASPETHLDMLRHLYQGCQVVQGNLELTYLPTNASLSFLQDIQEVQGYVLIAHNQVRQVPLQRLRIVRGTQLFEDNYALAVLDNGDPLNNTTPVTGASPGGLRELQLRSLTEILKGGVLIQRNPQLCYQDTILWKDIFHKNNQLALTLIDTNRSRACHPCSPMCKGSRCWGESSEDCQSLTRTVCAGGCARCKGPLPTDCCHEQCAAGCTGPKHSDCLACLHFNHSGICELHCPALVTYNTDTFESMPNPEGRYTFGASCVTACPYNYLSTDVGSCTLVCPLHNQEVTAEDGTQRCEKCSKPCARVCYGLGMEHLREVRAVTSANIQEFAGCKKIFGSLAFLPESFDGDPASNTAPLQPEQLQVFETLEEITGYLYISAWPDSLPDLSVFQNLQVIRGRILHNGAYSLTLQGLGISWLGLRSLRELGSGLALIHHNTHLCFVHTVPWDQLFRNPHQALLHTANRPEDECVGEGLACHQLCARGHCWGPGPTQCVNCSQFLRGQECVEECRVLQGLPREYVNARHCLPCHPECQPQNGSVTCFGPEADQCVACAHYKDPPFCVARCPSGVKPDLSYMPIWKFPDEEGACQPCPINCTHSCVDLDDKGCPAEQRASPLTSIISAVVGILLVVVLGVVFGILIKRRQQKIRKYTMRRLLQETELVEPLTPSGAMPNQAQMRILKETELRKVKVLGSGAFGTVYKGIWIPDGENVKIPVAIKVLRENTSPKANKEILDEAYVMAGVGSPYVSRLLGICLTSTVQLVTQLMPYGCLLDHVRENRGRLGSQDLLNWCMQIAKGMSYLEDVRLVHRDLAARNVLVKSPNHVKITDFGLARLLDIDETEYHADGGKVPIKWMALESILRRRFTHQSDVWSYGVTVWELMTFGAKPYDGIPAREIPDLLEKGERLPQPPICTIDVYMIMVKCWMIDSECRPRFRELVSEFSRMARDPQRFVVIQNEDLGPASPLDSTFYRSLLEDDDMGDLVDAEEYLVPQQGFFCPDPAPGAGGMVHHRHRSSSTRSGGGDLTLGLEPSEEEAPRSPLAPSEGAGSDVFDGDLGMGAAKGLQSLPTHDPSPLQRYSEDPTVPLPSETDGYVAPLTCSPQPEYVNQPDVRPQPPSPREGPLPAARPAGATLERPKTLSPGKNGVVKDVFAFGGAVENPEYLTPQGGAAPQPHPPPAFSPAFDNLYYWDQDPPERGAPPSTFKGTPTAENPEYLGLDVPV

[3] = reduced viability of SK-BR-3 breast cancer cells – cell-based, 24 h, human, pilot screen (AID 572;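 active = viability at or below 10% of carrier control in both of two separate runs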;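 note: compound exposure lasted between 18 and 24 h rather than exactly 24 h; 100% = carrier-treated control wells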); settings: SK-BR-3 viability, CellTiter-Glo luminescence, at 10 µM, stronger effect = lower value
[4] = HUVEC growth inhibition – cell-based, human, primary screen (AID 575;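 active = viability at or below 30% in both replicate assays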;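 note: 100% = median of untreated cell wells with 0.1% DMSO on each plate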); settings: HUVEC proliferation, CellTiter-Glo luminescence, 72 h; at 10 µM; stronger effect = lower value
Procedure, shortened: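 Assay system: primary human umbilical vein endothelial cells / Buffer or medium: endothelial basal medium with 2% FBS plus growth supplements / Compound dosing: one dose, 10 µM final, 0.1% DMSO / Timing: 72 h treatment at 37 °C / Signal: CTG luminescence / Benchmarks: 32 DMSO-only cell-control wells (high), 32 MePR drug-control wells (low) per plate / Plate: collagen-coated 384-well format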

[5] = H69AR cell proliferation blockers – human, duplicate replicates, primary screen (AID 580;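 active = viability at or under a set limit in both replicates, limit being median viability minus 3 SD, cut at about 48% in these data, passing the limit was not always enough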;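 note: 100% = mean luminescence of untreated wells and 0% = no signal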); settings: H69AR lung tumor cells viability, ATP luminescence, 72 h; at 10 µM; stronger effect = lower value
[6] = MRP1 drug-resistance reversers in H69AR cells – cell-based, doxorubicin co-treatment, pilot screen (AID 601); settings: CellTiter-Glo, 72 h, at 10 µM; for differential viability (reversal): stronger effect = higher value
[7] = yeast transport mutant growth inhibition pilot in 384-well plates, post-Golgi transport modulator project (AID 636; in the data active = inhibition above about 31%); settings: absorbance 615 nm, about 18 h, stronger effect = higher value
[8] = growth suppression of yeast trafficking mutant, preliminary HTS, modulators of trafficking downstream of Golgi apparatus project, 1536-format plate, OD 615 nm (AID 637; in the data active = inhibition above about 30%); settings: yeast transport mutant growth, absorbance 615 nm, 18 h; stronger effect = higher value
[9] = H69AR cells + 2 uM doxorubicin, measured here: viability with 2 uM doxorubicin, stronger effect = lower value
[10] = H69AR cells, compound alone cytotoxicity

SMILES	viability [1] [%]	Her2 level [2]	viability [3]	viability [4]	viability [5]	differential viability (reversal) ([6]; H69AR cells + 2 uM doxorubicin)	viability [6, 9] [%]	viability [6, 10] [%]	inhibition [7]	inhibition [8]
Cc1ccc(-n2nc(-c3cccs3)cc2C(=O)NCC2CCCO2)c(C)c1 (stereo not given)	122	100% (inactive)	122% (inactive)	71.3% (inactive)	86.5% (inactive)	-14% (inactive)	100	86.5	-4.67% (inactive)	-6.72% (inactive)
COCCn1nnnc1C(c1cccs1)N1CCN(c2cc(C)ccc2C)CC1 (stereo not given)	107	84.5% (inactive)	107% (inactive)	84.8% (inactive)	92.5% (inactive)	2.44% (inactive)	90.1	92.5	1.3% (inactive)	1.27% (inactive)
Cn1cccc1-c1cc(C(=O)O)[nH]n1	129	110% (inactive)	129% (inactive)	106% (inactive)	93.8% (inactive)	-7.12% (inactive)	101	93.8	-4.61% (inactive)	1.64% (inactive)
Cc1ccc2oc(-c3ccccc3C(=O)O)cc(=O)c2c1	88.5	84.5% (inactive)	88.5% (inactive)	89.3% (inactive)	101% (inactive)	-2.34% (inactive)	103	101	-6.93% (inactive)	6.07% (inactive)
O=C(CCCCC(=O)NCc1cccs1)NCc1cccs1	95.5	106% (inactive)	95.5% (inactive)	99.7% (inactive)	97.8% (inactive)	0.77% (inactive)	97	97.8	1.2% (inactive)	-7.42% (inactive)
Cn1c(SCc2ccc3c(c2)OCO3)nnc1-c1ccccc1	99.5	108% (inactive)	99.5% (inactive)	99.1% (inactive)	96.2% (inactive)	11.7% (inactive)	84.4	96.2	1.45% (inactive)	-1.11% (inactive)
Cc1ccc(C(=O)OCC(=O)c2ccc(Cl)s2)s1	93.5	101% (inactive)	93.5% (inactive)	96% (inactive)	97.4% (inactive)	6.55% (inactive)	90.8	97.4	-0.93% (inactive)	-10.3% (inactive)
COc1cccc(-c2cc(C(F)(F)F)n3ncc(C(=O)O)c3n2)c1	93	87.5% (inactive)	93% (inactive)	117% (inactive)	108% (inactive)	9.06% (inactive)	98.8	108	-3.2% (inactive)	-2.95% (inactive)
CCN(CC)c1ccc(NC(=O)c2cncc(Br)c2)cc1	97.5	91% (inactive)	97.5% (inactive)	76.2% (inactive)	79.9% (inactive)	-25.4% (inactive)	105	79.9	-4.47% (inactive)	3.77% (inactive)
N#Cc1c(/N=C/c2ccco2)sc2c1CCC2	99	139% (inactive)	99% (inactive)	85.2% (inactive)	85.7% (inactive)	-1.43% (inactive)	87.1	85.7	-2.76% (inactive)	11.2% (inactive)
COc1ccc(N2CCN(C(c3cccs3)C(C)NC(=O)c3ccco3)CC2)cc1 (stereo not given)	90	76.5% (inactive)	90% (inactive)	82.1% (inactive)	86.3% (inactive)	-4.01% (inactive)	90.3	86.3	-4.53% (inactive)	-0.16% (inactive)
Cc1nc(NCc2ccco2)c2oc3ccccc3c2n1	114	87% (inactive)	114% (inactive)	100% (inactive)	80.6% (inactive)	-1.13% (inactive)	81.8	80.6	-6.4% (inactive)	4.44% (inactive)
Cc1ccc2nsnc2c1S(=O)(=O)N(Cc1cc2cccc(C)c2[nH]c1=O)CC1CCCO1 (stereo not given)	81.5	89% (inactive)	81.5% (inactive)	82.3% (inactive)	21.4% (active)	0% (inactive)	21.4	21.4	-5.6% (inactive)	-0.66% (inactive)
Cc1cc(C(=O)NCc2cccnc2)n(-c2ccccc2)n1	93.5	97% (inactive)	93.5% (inactive)	102% (inactive)	107% (inactive)	14.4% (inactive)	92.9	107	-0.93% (inactive)	-6.07% (inactive)
CCC(C)(C(=O)NC1CCCC1)N(C(=O)c1cnccn1)c1c(C)n(C)n(-c2ccccc2)c1=O (stereo not given)	97	124% (inactive)	97% (inactive)	94.4% (inactive)	91.4% (inactive)	0.145% (inactive)	91.2	91.4	2.34% (inactive)	-7.38% (inactive)
Cc1ccc(-n2nnnc2SCC(=O)Nc2c(C)n(C)n(-c3ccccc3)c2=O)cc1	102	104% (inactive)	102% (inactive)	105% (inactive)	90.8% (inactive)	-13.5% (inactive)	104	90.8	0.8% (inactive)	10.8% (inactive)
O=C(Nc1cccc(NC(=O)c2cccnc2)c1)c1cccnc1	89	80% (inactive)	89% (inactive)	119% (inactive)	86.7% (inactive)	-2.21% (inactive)	88.9	86.7	-5% (inactive)	1.67% (inactive)
COc1cccc(OC)c1C(=O)N1CCN(S(=O)(=O)c2ccccc2)CC1	79.5	82.5% (inactive)	79.5% (inactive)	82.9% (inactive)	97.2% (inactive)	15.2% (inactive)	82.1	97.2	-3.42% (inactive)	-2% (inactive)
Cc1ccc(-c2nc3ncccc3o2)cc1NC(=O)c1ccco1	97.5	76.5% (inactive)	97.5% (inactive)	100% (inactive)	99.2% (inactive)	7.96% (inactive)	91.3	99.2	-6.76% (inactive)	-2.62% (inactive)
O=C(CSc1ncccn1)NCc1ccccc1	94	112% (inactive)	94% (inactive)	106% (inactive)	105% (inactive)	5.14% (inactive)	100	105	4.4% (inactive)	-8.71% (inactive)
C/C(N)=C(/C#N)C(=O)COC(=O)COc1ccc(Cl)cc1	93	100% (inactive)	93% (inactive)	98% (inactive)	91.9% (inactive)	-5.87% (inactive)	97.7	91.9	-7.07% (inactive)	-5.08% (inactive)
Cc1ccc(-c2nn(C)c(=O)c3ccccc23)cc1S(=O)(=O)NCCN1CCOCC1	87	121% (inactive)	87% (inactive)	98.6% (inactive)	93.3% (inactive)	5.54% (inactive)	87.8	93.3	6.8% (inactive)	-6.35% (inactive)
O=C(CSc1ncnc2c1cnn2Cc1ccccc1)Nc1ccc2c(c1)OCCO2	109	98.5% (inactive)	109% (inactive)	74.9% (inactive)	56.1% (inactive)	-5.15% (inactive)	61.3	56.1	-4.68% (inactive)	-6.23% (inactive)
NC1=NC(c2ccc(Cl)cc2)n2c(nc3ccccc32)N1 (stereo not given)	96	86% (inactive)	96% (inactive)	84.9% (inactive)	78.4% (inactive)	-10.8% (inactive)	89.3	78.4	-5.13% (inactive)	-0.73% (inactive)
Cc1cccc(-n2c(Cc3cc(=O)[nH]c(=O)[nH]3)nnc2SCC(=O)NCc2ccco2)c1	99.5	89.5% (inactive)	99.5% (inactive)	108% (inactive)	111% (inactive)	13.9% (inactive)	97.1	111	-7.07% (inactive)	4.19% (inactive)
CCOC(=O)c1c(C)c(C(=O)NCCN2CCOCC2)c(C)n1C	89.5	91% (inactive)	89.5% (inactive)	107% (inactive)	86.7% (inactive)	-3.83% (inactive)	90.5	86.7	-10.7% (inactive)	1.11% (inactive)
CCc1cc(=O)oc2c(CN3CCN(C)CC3)c(O)c(Cl)cc12	107	93.5% (inactive)	107% (inactive)	92.6% (inactive)	98.4% (inactive)	6.53% (inactive)	91.8	98.4	-2.5% (inactive)	-3.61% (inactive)
